Results as given in ChEMBL document CHEMBL5058577, “EUbOPEN Chemogenomics Library 2 (Multiplex)” (2022).

Test system: Fibroblast
Assay: Multiplex assay against human fibroblast
Type: toxicity, cell-based
Summary of the method: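 Live cells carried four stains from seeding: Hoechst33342, BioTracker Green Microtubule Cytoskeleton Dye, MitoTracker Red and Annexin V Alexa Fluor 680. They were imaged on a CQ1 microscope at 37°C and 5% CO2 after compound addition. Using CellPathfinder machine-learning gating, cells were split into Hoechst high-intensity objects or normal cells, normal cells into healthy, pyknosed or fragmented nuclei, and pyknosed cells into mitotic or apoptotic; tubulin, mitochondrial-mass and membrane-permeability phenotypes are per cents of healthy-nucleus cells.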

[1] = 12 h, 1 µM, compound concentration 1 uM, replicate 1
[2] = 12 h, 1 µM, compound concentration 1 uM, replicate 2
[3] = 12 h, 10 µM, compound concentration 10 uM, replicate 1
[4] = 12 h, 10 µM, compound concentration 10 uM, replicate 2
[5] = 24 h, 1 µM, compound concentration 1 uM, replicate 1
[6] = 24 h, 1 µM, compound concentration 1 uM, replicate 2
[7] = 24 h, 10 µM, compound concentration 10 uM, replicate 1
[8] = 24 h, 10 µM, compound concentration 10 uM, replicate 2
[9] = 48 h, 1 µM, compound concentration 1 uM, replicate 1
[10] = 48 h, 1 µM, compound concentration 1 uM, replicate 2
[11] = 48 h, 10 µM, compound concentration 10 uM, replicate 1
[12] = 48 h, 10 µM, compound concentration 10 uM, replicate 2

C[C@H](NC(=O)CNC(=O)c1cccc(Cl)c1)c1ccccc1
Population Apoptotic (%) [1]: 50%
Population Fragmented Nuclei (%) [1]: 18%
Population Healthy Nuclei (%) [1]: 71%
Population Hoechst High Intensity Objects (%) [1]: 0%
Population Membrane Permeable-Phenotype (%) [1]: 0%
Population Mitochondria Different-Phenotype (%) [1]: 4%
Population Mitotic Cells (%) [1]: 50%
Population Normal (%) [1]: 100%
Population Pyknosed Nuclei (%) [1]: 10%
Population Tubulin-Different-Phenotype (%) [1]: 17%
Total Cell Count [1]: 94
Population Apoptotic (%) [2]: 44%
Population Fragmented Nuclei (%) [2]: 28%
Population Healthy Nuclei (%) [2]: 53%
Population Hoechst High Intensity Objects (%) [2]: 3%
Population Membrane Permeable-Phenotype (%) [2]: 6%
Population Mitochondria Different-Phenotype (%) [2]: 2%
Population Mitotic Cells (%) [2]: 56%
Population Normal (%) [2]: 96%
Population Pyknosed Nuclei (%) [2]: 18%
Population Tubulin-Different-Phenotype (%) [2]: 41%
Total Cell Count [2]: 140
Population Apoptotic (%) [3]: 48%
Population Fragmented Nuclei (%) [3]: 15%
Population Healthy Nuclei (%) [3]: 58%
Population Hoechst High Intensity Objects (%) [3]: 2%
Population Membrane Permeable-Phenotype (%) [3]: 0%
Population Mitochondria Different-Phenotype (%) [3]: 8%
Population Mitotic Cells (%) [3]: 51%
Population Normal (%) [3]: 97%
Population Pyknosed Nuclei (%) [3]: 26%
Population Tubulin-Different-Phenotype (%) [3]: 35%
Total Cell Count [3]: 106
Population Apoptotic (%) [4]: 43%
Population Fragmented Nuclei (%) [4]: 31%
Population Healthy Nuclei (%) [4]: 43%
Population Hoechst High Intensity Objects (%) [4]: 1%
Population Membrane Permeable-Phenotype (%) [4]: 13%
Population Mitochondria Different-Phenotype (%) [4]: 3%
Population Mitotic Cells (%) [4]: 56%
Population Normal (%) [4]: 98%
Population Pyknosed Nuclei (%) [4]: 24%
Population Tubulin-Different-Phenotype (%) [4]: 54%
Total Cell Count [4]: 124
Population Apoptotic (%) [5]: 43%
Population Fragmented Nuclei (%) [5]: 17%
Population Healthy Nuclei (%) [5]: 65%
Population Hoechst High Intensity Objects (%) [5]: 1%
Population Membrane Permeable-Phenotype (%) [5]: 1%
Population Mitochondria Different-Phenotype (%) [5]: 3%
Population Mitotic Cells (%) [5]: 56%
Population Normal (%) [5]: 98%
Population Pyknosed Nuclei (%) [5]: 17%
Population Tubulin-Different-Phenotype (%) [5]: 25%
Total Cell Count [5]: 93
Population Apoptotic (%) [6]: 33%
Population Fragmented Nuclei (%) [6]: 30%
Population Healthy Nuclei (%) [6]: 50%
Population Hoechst High Intensity Objects (%) [6]: 3%
Population Membrane Permeable-Phenotype (%) [6]: 8%
Population Mitochondria Different-Phenotype (%) [6]: 4%
Population Mitotic Cells (%) [6]: 66%
Population Normal (%) [6]: 96%
Population Pyknosed Nuclei (%) [6]: 19%
Population Tubulin-Different-Phenotype (%) [6]: 42%
Total Cell Count [6]: 145
Population Apoptotic (%) [7]: 52%
Population Fragmented Nuclei (%) [7]: 14%
Population Healthy Nuclei (%) [7]: 61%
Population Hoechst High Intensity Objects (%) [7]: 2%
Population Membrane Permeable-Phenotype (%) [7]: 1%
Population Mitochondria Different-Phenotype (%) [7]: 3%
Population Mitotic Cells (%) [7]: 48%
Population Normal (%) [7]: 97%
Population Pyknosed Nuclei (%) [7]: 24%
Population Tubulin-Different-Phenotype (%) [7]: 45%
Total Cell Count [7]: 107
Population Apoptotic (%) [8]: 56%
Population Fragmented Nuclei (%) [8]: 33%
Population Healthy Nuclei (%) [8]: 45%
Population Hoechst High Intensity Objects (%) [8]: 5%
Population Membrane Permeable-Phenotype (%) [8]: 5%
Population Mitochondria Different-Phenotype (%) [8]: 7%
Population Mitotic Cells (%) [8]: 43%
Population Normal (%) [8]: 94%
Population Pyknosed Nuclei (%) [8]: 20%
Population Tubulin-Different-Phenotype (%) [8]: 64%
Total Cell Count [8]: 118
Population Apoptotic (%) [9]: 33%
Population Fragmented Nuclei (%) [9]: 20%
Population Healthy Nuclei (%) [9]: 67%
Population Hoechst High Intensity Objects (%) [9]: 1%
Population Membrane Permeable-Phenotype (%) [9]: 0%
Population Mitochondria Different-Phenotype (%) [9]: 0%
Population Mitotic Cells (%) [9]: 66%
Population Normal (%) [9]: 98%
Population Pyknosed Nuclei (%) [9]: 12%
Population Tubulin-Different-Phenotype (%) [9]: 26%
Total Cell Count [9]: 95
Population Apoptotic (%) [10]: 40%
Population Fragmented Nuclei (%) [10]: 29%
Population Healthy Nuclei (%) [10]: 52%
Population Hoechst High Intensity Objects (%) [10]: 3%
Population Membrane Permeable-Phenotype (%) [10]: 4%
Population Mitochondria Different-Phenotype (%) [10]: 2%
Population Mitotic Cells (%) [10]: 60%
Population Normal (%) [10]: 96%
Population Pyknosed Nuclei (%) [10]: 17%
Population Tubulin-Different-Phenotype (%) [10]: 44%
Total Cell Count [10]: 147
Population Apoptotic (%) [11]: 68%
Population Fragmented Nuclei (%) [11]: 15%
Population Healthy Nuclei (%) [11]: 56%
Population Hoechst High Intensity Objects (%) [11]: 7%
Population Membrane Permeable-Phenotype (%) [11]: 1%
Population Mitochondria Different-Phenotype (%) [11]: 15%
Population Mitotic Cells (%) [11]: 31%
Population Normal (%) [11]: 92%
Population Pyknosed Nuclei (%) [11]: 27%
Population Tubulin-Different-Phenotype (%) [11]: 50%
Total Cell Count [11]: 112
Population Apoptotic (%) [12]: 69%
Population Fragmented Nuclei (%) [12]: 38%
Population Healthy Nuclei (%) [12]: 50%
Population Hoechst High Intensity Objects (%) [12]: 4%
Population Membrane Permeable-Phenotype (%) [12]: 6%
Population Mitochondria Different-Phenotype (%) [12]: 5%
Population Mitotic Cells (%) [12]: 30%
Population Normal (%) [12]: 95%
Population Pyknosed Nuclei (%) [12]: 11%
Population Tubulin-Different-Phenotype (%) [12]: 67%
Total Cell Count [12]: 121
